Assay results as given in ChEMBL document CHEMBL5705904 (N Engl J Med, 2016).

Legend:
[1] = Cmax in human at 175 mg, po administered for 8 days by LC-MS/MS analysis; format: ADME, organism-based; conditions: in vivo, time 8 day
Procedure, shortened: (§1)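 Steady-state plasma sampling on cycle 1 day 8 in patients, predose and 0.25, 0.5, 0.75, 1, 2, 4 and 6 h post-dose, into lithium heparin. Plasma was stored at -80°C. Drug was quantified by validated LC-MS/MS against a stable labeled internal standard, using only values at or above LLOQ and nominal sampling times.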

[2] = AUC(0 to 24 hrs) in human at 400 mg, po administered for 8 days by LC-MS/MS analysis; format: ADME, organism-based; conditions: in vivo, time 8 day; procedure, shortened: as §1
[3] = Apparent oral clearance in human at 250 mg, po administered for 8 days by LC-MS/MS analysis; format: ADME, organism-based; conditions: in vivo, time 8 day; procedure, shortened: as §1
[4] = AUC(0 to 6 hrs) in human at 175 mg, po administered for 8 days by LC-MS/MS analysis; format: ADME, organism-based; conditions: in vivo, time 8 day; procedure, shortened: as §1
[5] = biological target: Tyrosine-protein kinase HCK (Homo sapiens, UniProt P08631); assay: Inhibition of recombinant HCK (unknown origin) preincubated for 1 hr in presence of ATP by Z-Lyte assay
Tyrosine-protein kinase HCK, sequence (P08631 whole entry): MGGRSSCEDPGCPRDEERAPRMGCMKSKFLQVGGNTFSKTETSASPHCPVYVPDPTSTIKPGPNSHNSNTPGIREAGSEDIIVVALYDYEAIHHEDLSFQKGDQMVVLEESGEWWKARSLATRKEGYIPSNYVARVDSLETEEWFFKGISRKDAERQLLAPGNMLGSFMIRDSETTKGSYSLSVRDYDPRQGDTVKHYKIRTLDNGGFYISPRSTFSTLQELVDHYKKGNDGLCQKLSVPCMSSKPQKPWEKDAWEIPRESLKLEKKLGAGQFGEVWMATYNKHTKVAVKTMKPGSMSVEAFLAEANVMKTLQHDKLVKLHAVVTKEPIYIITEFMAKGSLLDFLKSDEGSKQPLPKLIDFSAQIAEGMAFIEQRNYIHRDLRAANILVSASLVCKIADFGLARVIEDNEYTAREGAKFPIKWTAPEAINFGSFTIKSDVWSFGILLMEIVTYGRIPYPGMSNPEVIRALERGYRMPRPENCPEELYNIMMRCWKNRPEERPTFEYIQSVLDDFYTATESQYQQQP
Procedure, shortened: (§2)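 Recombinant kinase activity was measured by Z'-LYTE with ATP at each enzyme's Km. Inhibitor came from a 10 mM DMSO stock and was tested at 10 concentrations. Compound was preincubated with kinase for 1 h before ATP addition started the reaction, for about 2 h total compound-kinase exposure. IC50 is from 2–3 independent experiments.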

[6] = Cmax in human at 250 mg, po administered for 8 days by LC-MS/MS analysis; format: ADME, organism-based; conditions: in vivo, time 8 day; procedure, shortened: as §1
[7] = biological target: Tyrosine-protein kinase Blk (Homo sapiens, UniProt P51451); assay: Inhibition of recombinant BLK (unknown origin) preincubated for 1 hr in presence of ATP by Z-Lyte assay; procedure, shortened: as §2
Tyrosine-protein kinase Blk, sequence (P51451 whole entry): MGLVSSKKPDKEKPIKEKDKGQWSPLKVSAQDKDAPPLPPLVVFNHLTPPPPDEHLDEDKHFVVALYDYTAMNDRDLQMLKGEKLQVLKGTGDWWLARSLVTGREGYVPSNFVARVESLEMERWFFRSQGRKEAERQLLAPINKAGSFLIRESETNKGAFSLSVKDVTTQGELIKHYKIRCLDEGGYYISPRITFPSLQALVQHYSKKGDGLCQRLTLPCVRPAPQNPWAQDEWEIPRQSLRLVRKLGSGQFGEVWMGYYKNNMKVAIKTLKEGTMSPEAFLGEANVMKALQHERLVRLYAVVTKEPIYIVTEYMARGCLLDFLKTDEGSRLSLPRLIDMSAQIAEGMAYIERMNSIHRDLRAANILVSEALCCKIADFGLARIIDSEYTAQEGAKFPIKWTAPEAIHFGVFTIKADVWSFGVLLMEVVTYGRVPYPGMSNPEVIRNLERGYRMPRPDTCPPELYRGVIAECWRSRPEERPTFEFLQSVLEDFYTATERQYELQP

[8] = Tmax in human at 400 mg, po administered for 8 days by LC-MS/MS analysis; format: ADME, organism-based; conditions: in vivo, time 8 day
Procedure, shortened: (§3)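 Patient plasma sampled on cycle 1 day 8 at predose and 0.25, 0.5, 0.75, 1, 2, 4 and 6 h post-dose, in lithium heparin. […] Tmax read directly from each individual's data; summarized descriptively.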

[9] = biological target: T1, Tyrosine-protein kinase TXK (Homo sapiens, UniProt P42681); assay: Inhibition of recombinant TXK (unknown origin) preincubated for 1 hr in presence of ATP by Z-Lyte assay
T1 sequence (P42681 whole entry): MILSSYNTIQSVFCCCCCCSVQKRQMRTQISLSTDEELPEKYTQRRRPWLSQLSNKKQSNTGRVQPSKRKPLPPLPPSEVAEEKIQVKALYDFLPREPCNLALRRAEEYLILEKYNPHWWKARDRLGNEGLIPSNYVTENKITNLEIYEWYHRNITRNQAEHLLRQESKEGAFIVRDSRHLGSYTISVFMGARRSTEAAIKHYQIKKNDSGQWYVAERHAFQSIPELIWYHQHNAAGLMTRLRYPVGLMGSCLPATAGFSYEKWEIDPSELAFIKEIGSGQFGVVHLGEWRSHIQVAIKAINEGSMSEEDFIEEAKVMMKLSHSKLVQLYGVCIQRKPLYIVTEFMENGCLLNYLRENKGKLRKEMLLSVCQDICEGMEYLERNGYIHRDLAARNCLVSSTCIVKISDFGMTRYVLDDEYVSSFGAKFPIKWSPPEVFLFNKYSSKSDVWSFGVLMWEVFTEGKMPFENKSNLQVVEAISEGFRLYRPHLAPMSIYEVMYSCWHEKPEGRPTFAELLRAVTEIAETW

[10] = AUC(0 to infinity) in human at 100 mg, po BID administered for 8 days by LC-MS/MS analysis; format: ADME, organism-based; conditions: in vivo, time 8 day; procedure, shortened: as §1
[11] = AUC(0 to infinity) in human at 250 mg, po administered for 8 days by LC-MS/MS analysis; format: ADME, organism-based; conditions: in vivo, time 8 day; procedure, shortened: as §1
[12] = Apparent oral clearance in human at 100 mg, po administered for 8 days by LC-MS/MS analysis; format: ADME, organism-based; conditions: in vivo, time 8 day; procedure, shortened: as §1
[13] = Tmax in human at 100 mg, po BID administered for 8 days by LC-MS/MS analysis; format: ADME, organism-based; conditions: in vivo, time 8 day; procedure, shortened: as §3
[14] = biological target: Tyrosine-protein kinase Fyn (Homo sapiens, UniProt P06241); assay: Inhibition of recombinant FYN (unknown origin) preincubated for 1 hr […] by Z-Lyte assay; procedure, shortened: as §2
Tyrosine-protein kinase Fyn, sequence (P06241 whole entry): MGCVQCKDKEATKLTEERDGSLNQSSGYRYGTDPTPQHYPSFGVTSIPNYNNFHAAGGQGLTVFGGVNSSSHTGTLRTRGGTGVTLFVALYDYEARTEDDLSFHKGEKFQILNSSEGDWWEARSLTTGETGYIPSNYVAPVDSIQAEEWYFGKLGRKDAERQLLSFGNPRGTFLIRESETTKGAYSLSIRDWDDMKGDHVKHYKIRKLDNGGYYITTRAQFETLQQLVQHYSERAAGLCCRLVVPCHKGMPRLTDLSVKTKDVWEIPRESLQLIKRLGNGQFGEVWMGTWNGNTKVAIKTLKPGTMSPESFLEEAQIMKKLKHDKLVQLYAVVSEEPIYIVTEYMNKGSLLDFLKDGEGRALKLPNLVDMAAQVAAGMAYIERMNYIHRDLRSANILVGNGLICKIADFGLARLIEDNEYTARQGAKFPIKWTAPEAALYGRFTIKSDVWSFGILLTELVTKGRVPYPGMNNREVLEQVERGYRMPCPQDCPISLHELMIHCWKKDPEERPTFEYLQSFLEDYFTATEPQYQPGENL

[15] = AUC(0 to infinity) in human at 100 mg, po administered for 8 days by LC-MS/MS analysis; format: ADME, organism-based; conditions: in vivo, time 8 day; procedure, shortened: as §1
[16] = AUC(0 to 12 hrs) in human at 175 mg, po administered for 8 days by LC-MS/MS analysis; format: ADME, organism-based; conditions: in vivo, time 8 day; procedure, shortened: as §1
[17] = Apparent volume of distribution during terminal phase in human at 175 mg, po administered for 8 days by LC-MS/MS analysis; format: ADME, organism-based; conditions: in vivo, time 8 day, read-out: Vz/F; procedure, shortened: as §1
[18] = Apparent volume of distribution during terminal phase in human at 250 mg, po administered for 8 days by LC-MS/MS analysis; format: ADME, organism-based; conditions: in vivo, time 8 day, read-out: Vz/F; procedure, shortened: as §1
[19] = biological target: Tyrosine-protein kinase Lck (Homo sapiens, UniProt P06239); assay: Inhibition of recombinant LCK (unknown origin) preincubated for 1 hr […] by Z-Lyte assay; procedure, shortened: as §2
Tyrosine-protein kinase Lck, sequence (P06239 whole entry): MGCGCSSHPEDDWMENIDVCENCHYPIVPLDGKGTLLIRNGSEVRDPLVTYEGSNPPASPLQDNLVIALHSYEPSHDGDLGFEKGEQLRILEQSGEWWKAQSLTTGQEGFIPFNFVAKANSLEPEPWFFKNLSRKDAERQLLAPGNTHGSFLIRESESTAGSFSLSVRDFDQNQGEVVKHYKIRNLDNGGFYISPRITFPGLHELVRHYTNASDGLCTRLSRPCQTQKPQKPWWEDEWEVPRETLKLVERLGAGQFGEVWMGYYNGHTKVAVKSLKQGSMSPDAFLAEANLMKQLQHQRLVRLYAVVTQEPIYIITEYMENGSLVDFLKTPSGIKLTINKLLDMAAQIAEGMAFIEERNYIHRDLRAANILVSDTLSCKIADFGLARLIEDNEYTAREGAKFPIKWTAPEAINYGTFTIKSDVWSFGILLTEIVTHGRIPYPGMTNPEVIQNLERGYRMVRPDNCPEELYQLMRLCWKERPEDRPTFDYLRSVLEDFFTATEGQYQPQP

[20] = Half life in human at 175 mg, po administered for 8 days by LC-MS/MS analysis; format: ADME, organism-based; conditions: in vivo, time 8 day; procedure, shortened: as §1
[21] = biological target: Proto-oncogene tyrosine-protein kinase Src (Homo sapiens, UniProt P12931); assay: Inhibition of recombinant SRC (unknown origin) preincubated for 1 hr in presence of ATP by Z-Lyte assay
Proto-oncogene tyrosine-protein kinase Src, sequence (P12931 2-536 limits assumed): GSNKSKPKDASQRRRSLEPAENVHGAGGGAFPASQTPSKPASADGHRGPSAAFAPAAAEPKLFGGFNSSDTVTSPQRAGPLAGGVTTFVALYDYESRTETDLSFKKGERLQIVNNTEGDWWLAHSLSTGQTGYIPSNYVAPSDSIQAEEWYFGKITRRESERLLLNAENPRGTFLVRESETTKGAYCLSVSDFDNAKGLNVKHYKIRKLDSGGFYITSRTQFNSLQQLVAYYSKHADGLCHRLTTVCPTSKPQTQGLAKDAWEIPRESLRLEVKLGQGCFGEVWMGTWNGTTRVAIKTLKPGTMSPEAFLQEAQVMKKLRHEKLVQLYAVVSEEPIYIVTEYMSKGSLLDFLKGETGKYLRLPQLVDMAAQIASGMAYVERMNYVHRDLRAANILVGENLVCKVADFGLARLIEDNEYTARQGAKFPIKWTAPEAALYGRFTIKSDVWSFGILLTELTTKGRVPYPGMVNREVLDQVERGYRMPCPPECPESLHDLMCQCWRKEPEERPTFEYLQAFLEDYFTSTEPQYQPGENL

[22] = AUC(0 to 12 hrs) in human at 250 mg, po administered for 8 days by LC-MS/MS analysis; format: ADME, organism-based; conditions: in vivo, time 8 day; procedure, shortened: as §1
[23] = AUC(0 to 6 hrs) in human at 100 mg, po administered for 8 days by LC-MS/MS analysis; format: ADME, organism-based; conditions: in vivo, time 8 day; procedure, shortened: as §1
[24] = Cmax in human at 100 mg, po administered for 8 days by LC-MS/MS analysis; format: ADME, organism-based; conditions: in vivo, time 8 day; procedure, shortened: as §1
[25] = biological target: Tyrosine-protein kinase Fgr (Homo sapiens, UniProt P09769); assay: Inhibition of recombinant FGR (unknown origin) preincubated for 1 hr in presence of ATP by Z-Lyte assay; procedure, shortened: as §2
Tyrosine-protein kinase Fgr, sequence (P09769 whole entry): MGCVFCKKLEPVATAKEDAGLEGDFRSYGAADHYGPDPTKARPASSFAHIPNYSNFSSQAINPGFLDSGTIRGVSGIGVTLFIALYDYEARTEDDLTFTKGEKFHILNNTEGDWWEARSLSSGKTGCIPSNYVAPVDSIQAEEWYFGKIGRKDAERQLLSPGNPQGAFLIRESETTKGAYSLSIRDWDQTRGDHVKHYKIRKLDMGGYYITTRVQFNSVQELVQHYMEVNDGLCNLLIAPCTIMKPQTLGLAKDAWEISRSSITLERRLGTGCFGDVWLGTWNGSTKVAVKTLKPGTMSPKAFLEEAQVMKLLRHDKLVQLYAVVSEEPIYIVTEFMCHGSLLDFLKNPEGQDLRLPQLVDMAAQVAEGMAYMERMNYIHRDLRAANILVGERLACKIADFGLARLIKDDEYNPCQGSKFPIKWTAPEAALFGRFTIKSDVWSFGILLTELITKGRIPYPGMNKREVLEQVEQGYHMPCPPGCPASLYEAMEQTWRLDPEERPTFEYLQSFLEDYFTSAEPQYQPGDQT

[26] = Half life in human at 100 mg, po administered for 8 days by LC-MS/MS analysis; format: ADME, organism-based; conditions: in vivo, time 8 day; procedure, shortened: as §1
[27] = AUC(0 to infinity) in human at 175 mg, po administered for 8 days by LC-MS/MS analysis; format: ADME, organism-based; conditions: in vivo, time 8 day; procedure, shortened: as §1
[28] = AUC(0 to 12 hrs) in human at 100 mg, po administered for 8 days by LC-MS/MS analysis; format: ADME, organism-based; conditions: in vivo, time 8 day; procedure, shortened: as §1
[29] = Half life in human at 400 mg, po administered for 8 days by LC-MS/MS analysis; format: ADME, organism-based; conditions: in vivo, time 8 day; procedure, shortened: as §1
[30] = Terminal elimination half life in human at 175 mg, po administered for 8 days by LC-MS/MS analysis; format: ADME, organism-based; conditions: in vivo, time 8 day, read-out: LambdaZ (converted)
[31] = Terminal elimination half life in human at 100 mg, po administered for 8 days by LC-MS/MS analysis; format: ADME, organism-based; conditions: in vivo, time 8 day, read-out: LambdaZ (converted)

Cmax [1]: 805 ng/mL
AUC at 192 h [2]: 1870 ng·h/mL
CL/F [3]: 2170 mL/min
AUC at 192 h [4]: 1140 ng·h/mL
IC50 [5]: > 1 µM
Cmax [6]: 1350 ng/mL
IC50 [7]: > 1 µM
Tmax [8]: 0.92 h
IC50 [9]: 0.368 µM
AUC(0-inf) [10]: 927 ng·h/mL
AUC(0-inf) [11]: 2310 ng·h/mL
CL/F [12]: 3000 mL/min
Tmax [13]: 1 h
IC50 [14]: > 1 µM
AUC(0-inf) [15]: 603 ng·h/mL
AUC at 192 h [16]: 1160 ng·h/mL
Vd/F [17]: 317 L
Vd/F [18]: 179 L
IC50 [19]: > 1 µM
half-life [20]: 1.02 h
IC50 [21]: > 1 µM
AUC at 192 h [22]: 2310 ng·h/mL
AUC at 192 h [23]: 584 ng·h/mL
Cmax [24]: 529 ng/mL
IC50 [25]: > 1 µM
half-life [26]: 1.16 h
AUC(0-inf) [27]: 1160 ng·h/mL
AUC at 192 h [28]: 602 ng·h/mL
half-life [29]: 1.39 h
k el at 192 h [30]: 0.000194 s⁻¹
k el at 192 h [31]: 0.00017 s⁻¹
SMILES: CC#CC(=O)N1CCC[C@H]1c1nc(-c2ccc(C(=O)Nc3ccccn3)cc2)c2c(N)nccn12 [ACALABRUTINIB]
